Data taken from PMC3041204 (Diabetes Care, 2011).

Assays:
[1] = Safety: adverse events, hypoglycemia; assay type: in vivo, patients with type 1 diabetes; settings: for patients with hypoglycemia (adverse event): generally mild or occasionally moderate, safety population; for number of subjects administered glucose for the treatment of hypoglycemia: intravenous glucose (20%) at investigator's discretion when blood glucose <60 mg/dL or symptoms
[2] = assay type: in vivo, patients with type 1 diabetes; settings: s.c., arithmetic mean; n = 21 (lispro), n = 16 (RHI); serum insulin RIA
blood glucose = test: Postprandial glycemic response to a standardized liquid test meal; assay type: in vivo, patients with type 1 diabetes; settings: first 4 h after study drug administration
Outline: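 Single-blind crossover in adults with type 1 diabetes. Prandial insulin was withheld >8 h and basal insulin >12 h, and blood glucose was clamped to 100–120 mg/dL with IV glucose or insulin. After a 30-min baseline, staff gave an individually optimized SC abdominal insulin dose with or without hyaluronidase, then a liquid meal.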

Substance | patients with hypoglycemia (adverse event) [1] | number of subjects administered glucose for the treatment of hypoglycemia [1] | fraction of insulin exposure >2 h after injection [2] | fraction of total insulin exposure within the first hour following injection [2] | total hyperglycemic excursions (area under the curve >140 mg/dL) (blood glucose) | patients with mild injection-site erythema ([1]; in vivo)
insulin lispro | 13 of 22 | 6 of 21 | 22% | 39% | 526 min ⋅ mg^−1 ⋅ mL^−1 | 
regular human insulin [RHI] | 16 of 21 | 12 of 21 |  |  | 1,238 min ⋅ mg^−1 ⋅ mL^−1 | two
